The source of these data is ChEMBL document CHEMBL4428038, “Overcoming chloroquine resistance in malaria: Design, synthesis and structure-activity relationships of novel chemoreversal agents” (Eur J Med Chem, 2016).

pEC50, pIC50: −log10 of the molar value. In brackets after ≈: the same amount, converted by molar mass. Activity calls are given as the source filed them. The calls are words filed in the database; no cut-off is given here.

For orientation: pIC50 means the IC50 on a negative log10 scale, so that one unit is a factor of ten. What is called pEC50 is −log10 of the EC50, conventionally taken in molar units.

Data set [1] has as its system Plasmodium falciparum K1. As to the kind of experiment: Inhibition of CRT CVIET haplotype mutant in Plasmodium falciparum K1 isolate MRA-159 infected in erythrocytes assessed as chloroquine-coumarin probe accumulation at 10 uM after 10 hrs by Hoechst 33342 staining based flow cytometry (reference value: 35.57 +/- 3.84%). Also noted: scale not given: the % may be the effect or the level left. The data set is classed as cell-based. In outline:
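Infected erythrocyte cultures at 2.5% hematocrit and 7–12% parasitemia, synchronized to late-ring/early-trophozoite stage, were incubated with chloroquine-coumarin probe plus test agent for 10 h at 37 C. Cells were then washed, resuspended in PBS and read by flow cytometry (405 nm excitation, 450/50 filter). Hoechst-stained duplicate wells set parasitemia. Uptake = % infected erythrocytes fluorescent. Controls: PBS (negative), desipramine and parent compound (positive). ≥3 independent experiments; mean ± SEM.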
(In general: A flow cytometer gives signals particle by particle.)

For data set [2], the system named is Plasmodium falciparum. As to the kind of experiment: Potentiation of chloroquine-induced antimalarial activity against chloroquine-sensitive Plasmodium falciparum 3D7 isolate MRA-102 assessed as reduction in chloroquine IC50 at 500 nM relative to chloroquine alone. It is filed as functional.
Data set [3] has as its system Plasmodium falciparum. As to the kind of experiment: Potentiation of chloroquine-induced antimalarial activity against chloroquine-sensitive Plasmodium falciparum HB3 isolate MRA-155 assessed as reduction in chloroquine IC50 at 500 nM relative to chloroquine alone. The data set is classed as functional.
Data set [4] deals with Plasmodium falciparum 7G8. Description: Inhibition of CRT SVMNT haplotype mutant in intermediate chloroquine-resistant Plasmodium falciparum 7G8 isolate MRA-154 t assessed as reversal of chloroquine resistance by measuring reduction in chloroquine IC50 at 500 nM relative to chloroquine alone.
For data set [5], the system named is Plasmodium falciparum K1. As to the kind of experiment: Inhibition of CRT CVIET haplotype mutant in chloroquine-resistant Plasmodium falciparum K1 isolate MRA-159 assessed as reversal of chloroquine resistance by measuring reduction in chloroquine IC50 at 500 nM relative to chloroquine alone.
Data set [6] deals with T1, Chloroquine resistance transporter (Plasmodium falciparum), Q9N623 [K76T].
T1 sequence (whole entry): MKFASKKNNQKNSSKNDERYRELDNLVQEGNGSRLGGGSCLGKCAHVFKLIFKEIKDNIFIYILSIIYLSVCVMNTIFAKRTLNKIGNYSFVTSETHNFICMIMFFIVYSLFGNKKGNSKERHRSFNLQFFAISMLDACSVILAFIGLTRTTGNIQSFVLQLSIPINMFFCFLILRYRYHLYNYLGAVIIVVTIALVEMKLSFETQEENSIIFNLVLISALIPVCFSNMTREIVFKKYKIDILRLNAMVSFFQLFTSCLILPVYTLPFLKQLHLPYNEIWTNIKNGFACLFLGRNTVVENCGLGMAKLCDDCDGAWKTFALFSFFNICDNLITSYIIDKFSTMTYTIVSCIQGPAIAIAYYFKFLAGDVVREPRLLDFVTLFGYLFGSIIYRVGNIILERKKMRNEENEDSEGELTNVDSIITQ
As to the kind of experiment: Inhibition of CRT K76T mutant in chloroquine-resistant Plasmodium falciparum Dd2 isolate MRA-156 assessed as reversal of chloroquine resistance by measuring reduction in chloroquine IC50 at 500 nM relative to chloroquine alone.

For data set [7] the test system is unchanged. As to the kind of experiment: Inhibition of CRT K76T mutant in chloroquine/artemisinin-resistant Plasmodium falciparum ARS233 assessed as reversal of chloroquine resistance by measuring reduction in chloroquine IC50 at 500 nM relative to chloroquine alone.
Data set [8] shares this test system. Description: Inhibition of CRT K76T mutant in chloroquine/artemisinin-resistant Plasmodium falciparum ARS272 assessed as reversal of chloroquine resistance by measuring reduction in chloroquine IC50 at 500 nM relative to chloroquine alone.
Data set [9] has the same test system. As to the kind of experiment: Inhibition of CRT K76T mutant in chloroquine-resistant Plasmodium falciparum NHP4559 assessed as reversal of chloroquine resistance by measuring reduction in chloroquine IC50 at 500 nM relative to chloroquine alone.
For data set [10] the test system is unchanged. As to the kind of experiment: Inhibition of CRT K76T mutant in chloroquine/artemisinin-resistant Plasmodium falciparum NHP4773 assessed as reversal of chloroquine resistance by measuring reduction in chloroquine IC50 at 500 nM relative to chloroquine alone.
In data set [11] the test system is Plasmodium falciparum. As to the kind of experiment: Intrinsic antimalarial activity against chloroquine-sensitive Plasmodium falciparum 3D7 isolate MRA-102 assessed as reduction in parasite viability at 500 nM. It is filed as functional, organism-based.
Data set [12] deals with Plasmodium falciparum. As to the kind of experiment: Intrinsic antimalarial activity against chloroquine-sensitive Plasmodium falciparum HB3 isolate MRA-155 assessed as reduction in parasite viability at 500 nM. The data set is classed as functional, organism-based.
Data set [13] has as its system Plasmodium falciparum. Description: Intrinsic antimalarial activity against intermediate chloroquine-resistant Plasmodium falciparum 7G8 isolate MRA-154 harboring CRT SVMNT haplotype mutant assessed as reduction in parasite viability at 500 nM. It is filed as functional, organism-based.
The test system of data set [14] is Plasmodium falciparum. As to the kind of experiment: Intrinsic antimalarial activity against chloroquine-resistant Plasmodium falciparum K1 isolate MRA-159 harboring CRT CVIET haplotype mutant assessed as reduction in parasite viability at 500 nM. It is filed as functional, organism-based.
Data set [15] concerns Plasmodium falciparum. Description: Intrinsic antimalarial activity against chloroquine-resistant Plasmodium falciparum Dd2 isolate MRA-156 harboring CRT K76T mutant assessed as reduction in parasite viability at 500 nM. It is filed as functional, organism-based.
For data set [16], the system named is Plasmodium falciparum. Description: Intrinsic antimalarial activity against chloroquine/artemisinin-resistant Plasmodium falciparum ARS233 harboring CRT K76T mutant assessed as reduction in parasite viability at 500 nM. It is filed as functional, organism-based.
Data set [17] has as its system Plasmodium falciparum. As to the kind of experiment: Intrinsic antimalarial activity against chloroquine/artemisinin-resistant Plasmodium falciparum ARS272 harboring CRT K76T mutant assessed as reduction in parasite viability at 500 nM. The data set is classed as functional, organism-based.
The test system of data set [18] is Plasmodium falciparum. Description: Intrinsic antimalarial activity against chloroquine-resistant Plasmodium falciparum NHP4559 harboring CRT K76T mutant assessed as reduction in parasite viability at 500 nM. It is filed as functional, organism-based.
Data set [19] concerns Plasmodium falciparum. As to the kind of experiment: Intrinsic antimalarial activity against chloroquine/artemisinin-resistant Plasmodium falciparum NHP4773 harboring CRT K76T mutant assessed as reduction in parasite viability at 500 nM. It is filed as functional, organism-based.
Data set [20] can be described thus: Resistance index, ratio of chloroquine IC50 for intermediate chloroquine-resistant Plasmodium falciparum 7G8 isolate MRA-154 CRT SVMNT haplotype mutant to chloroquine IC50 for chloroquine-sensitive Plasmodium falciparum 3D7 isolate MRA-102 at 500 nM. In outline:
(§1)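 Chloroquine IC50 was measured with the chemoreversal agent fixed at 500 nM in K1 or 7G8 and in sensitive 3D7 (means, n = 3). The resistance ratio is the chloroquine IC50 in K1 or 7G8 divided by the chloroquine IC50 in 3D7.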

Data set [21] can be described thus: Resistance index, ratio of chloroquine IC50 for chloroquine-resistant Plasmodium falciparum K1 isolate MRA-159 CRT CVIET haplotype mutant to chloroquine IC50 for chloroquine-sensitive Plasmodium falciparum 3D7 isolate MRA-102 at 500 nM. In outline: as §1
In data set [22] the test system is TAMH. As to the kind of experiment: Cytotoxicity against TAMH assessed as reduction in cell viability by CellTiter-Glo assay. It is filed as cell-based. Particulars: Mus musculus. In outline:
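For TAMH (hepatocyte line) and AC10 (cardiomyocyte line), viability was read by ATP luminescence (CellTiter-Glo), and the value reported is IC50.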
(In general: In ATP-based viability assays light output follows the ATP content of the culture.)

A short description of data set [23]: Therapeutic index, ratio of IC50 for TAMH to EC50 for chloroquine-resistant Plasmodium falciparum K1 isolate MRA-159 CRT CVIET haplotype mutant. It is filed as toxicity. Conditions: mouse, TAMH cells; read-out: Ratio IC50/EC50. In outline: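 Host-cell IC50 was measured by ATP-luminescence viability assay in TAMH hepatocytes (mean of n = 4 independent determinations) or AC10 cardiomyocytes. Each IC50 was divided by the K1 EC50, the concentration of chemoreversal agent that halves the chloroquine concentration needed for 50% parasite inhibition.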

The nature of data set [24]: Aqueous kinetic solubility of compound in pH 7.4 solution incubated for 24 hrs. The data set is classed as physicochemical. Particulars: for solubility kinetic at 24 h: aqueous solution pH 7.4, pH 7.4, read-out: Kinetic_solubility.
Data set [25] in a line: Permeability of compound incubated for 6 hrs at pH 7.4 by PAMPA. Particulars: read-out: Peff. It is filed as ADME. (In general: The PAMPA barrier holds no transporters, so it reflects passive diffusion.)
Data set [26] is described as follows: Permeability of compound incubated for 16 hrs at pH 7.4 by PAMPA. The data set is classed as ADME. Conditions: read-out: Peff.
Data set [27] is described as follows: Inhibition of CRT CVIET haplotype mutant in Plasmodium falciparum K1 isolate MRA-159 infected in erythrocytes assessed as reversal of chloroquine resistance by measuring reduction in chloroquine IC50 by Hoechst 33342 staining based flow cytometry. The data set is classed as cell-based. The method in brief:
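Chloroquine IC50 was determined in the presence of a fixed 500 nM chemoreversal agent, against chloroquine alone. The RMI is the ratio of chloroquine IC50 with agent to chloroquine IC50 alone. Mean of n = 3; two-tailed t test versus chloroquine without agent.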

Data set [28] can be described thus: Solubility of compound in DMSO at 10 uM. The data set is classed as physicochemical. In outline:
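Solubility judged under the probe-3 uptake assay conditions. DMSO stocks were stored in aliquots and diluted to working concentration with PBS, protected from light. The compound was added to K1 parasite cultures (2.5% hematocrit, late-ring/early-trophozoite stage) with 6 of fluorescent CQ probe and incubated for 10 h at 37 °C.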

As to `Ic1ccccc1CN[C@@H]1C2CCN(CC2)[C@@H]1C(c1ccccc1)c1ccccc1`, the Activity in [1] came to 80.5%. The “Ratio IC50” value in [2] amounted to 1.07; in [3], 1.09; in [4] it was 0.59; in data set [5], 0.26; in data set [6], 0.37; in [7] it was 0.2. For the same compound, the Ratio IC50 stood at 0.26 in [8]; 0.28 in data set [9]; 0.27 in data set [10]; 3.4 in [20]; 5 in data set [21]. Further, the outcome in data set [11], in data set [12], in data set [13], in [14], in [15] and in [16] was inactive. For the same compound, the outcome in [17], in data set [18] and in data set [19] was inactive. In data set [22], the pIC50 was 4.76. In data set [23], the selectivity ratio came to 175. Further, the solubility kinetic at 24 h in [24] came to 31 µg/mL (≈ 61 µM). For the same compound, the Papp at 6 h in data set [25] came to 10.4 ×10⁻⁶ cm/s. Besides, the Papp at 16 h in data set [26] came to 8.24 ×10⁻⁶ cm/s. Also, the pEC50 in data set [27] was 7.01.

As for `CN1CCN(C2Cc3ccccc3Sc3ccc(Cl)cc32)CC1` (configuration not stated) [CLOROTEPINE], in [1], the Activity was 82.8%. Besides, the “Ratio IC50” value amounted to 1.07 in [2]; 1.04 in data set [3]; 1.12 in [4]; 0.94 in [5]; 0.98 in data set [6]; 0.87 in [7]. The Ratio IC50 is 1.05 in data set [8]; 1.09 in data set [9]; 0.87 in data set [10]; 6.4 in [20]; 18.1 in data set [21]. In addition, the result in data set [11], in [12], in data set [13], in data set [14], in data set [15] and in [16] was inactive. Moreover, the result in [17], in [18] and in [19] was inactive. In addition, the solubility kinetic at 24 h in data set [24] stood at 34.9 µg/mL (≈ 101 µM). Further, in [27], the pEC50 was 5.90.

For the compound `CN1CCN(C2Cc3ccccc3Sc3ccccc32)CC1` (configuration not stated), in data set [28], the solubility result is recorded as “Insoluble”.

Consider `CN(C)C(=O)C(CCN1CCC(O)(c2ccc(Cl)cc2)CC1)(c1ccccc1)c1ccccc1` [LOPERAMIDE], for which the Activity in [1] was 87.6%. For the same compound, the “Ratio IC50” value in data set [2] turned out to be 1.08; in [3], 1.04; in data set [4], 0.59; in data set [5], 0.74; in data set [6], 0.82; in data set [7], 0.64. The Ratio IC50 in [8] turned out to be 0.75; in [9] it was 0.79; in data set [10], 0.64; in [20] it was 3.4; in data set [21], 14. Besides, the outcome in data set [11], in data set [12], in [13], in data set [14], in data set [15] and in data set [16] was inactive. Further, the result in [17], in [18] and in data set [19] was inactive. Besides, the Kinetic_solubility in [24] (buffer, pH 7.4, 24 h) was found to be 410 µg/mL. In addition, in [25], the Papp at 6 h was 16 ×10⁻⁶ cm/s. Moreover, in data set [26], the Papp at 16 h was 12.5 ×10⁻⁶ cm/s. Further, the pEC50 in [27] was 6.16.

Take `CC(C)(C)OC(=O)N1CCN(C2Cc3ccccc3Sc3ccccc32)CC1` (configuration not stated): in data set [28], the solubility result is given as “Insoluble”.
